Data published in ChEMBL document CHEMBL1155086, “Synthesis and evaluation of antitubercular activity of glycosyl thio- and sulfonyl acetamide derivatives” (Bioorg Med Chem Lett, 2008).
In brackets after ≈: the same amount, converted by molar mass.

Experiments:
[1] = test system: Mycobacterium tuberculosis; assay: Antitubercular activity against Mycobacterium tuberculosis H37Rv after 4 weeks by agar dilution method; type: functional; conditions: 672 h
How it was run: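 Proportion method on agar: serial twofold dilutions mixed into warm Middlebrook 7H10 agar and set as slants. Each slant surface inoculated with 10⁵ CFU of M. tuberculosis H37Rv in 10 µL, then incubated at 37 °C for 4 weeks. MIC (µg/mL) taken as the lowest concentration giving complete inhibition of colony growth. Rifampicin and isoniazid served as reference drugs.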

[2] = Cytotoxicity against african green monkey Vero C1008 cells; type: cell-based; conditions: chlorocebus sabaeus
How it was run: (§1)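 MTS (Mosmann-type) viability assay. 10⁴ cells/well in DME with 10% foetal bovine serum plus antibiotics were pre-incubated 24 h at 37 °C, 5% CO2. Medium was then replaced with serial dilutions of compound, a standard toxic compound or DMSO, and incubated a further 24 h. MTS was added and absorbance read at 490 nm after 2 h. DMSO wells were set as 100% viability.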

[3] = Cytotoxicity against mouse bone marrow derived macrophages; type: cell-based; conditions: macrophage; how it was run: as §1

CC(=O)OC[C@H]1O[C@@H](S(=O)(=O)CC(N)=O)[C@H](OC(C)=O)[C@@H](OC(C)=O)[C@H]1OC(C)=O
MIC [1]: 3.12 µg/mL (≈ 6.89 µM)
Activity [2]: Non-toxic
Activity [3]: Non-toxic

CCCCCCCCNC(=O)CS(=O)(=O)[C@@H]1O[C@H](COC(C)=O)[C@@H](OC(C)=O)[C@H](OC(C)=O)[C@H]1OC(C)=O
MIC [1]: > 12.5 µg/mL

CCCCCCCCNC(=O)CS[C@@H]1O[C@H](COC(C)=O)[C@@H](OC(C)=O)[C@H](OC(C)=O)[C@H]1OC(C)=O
MIC [1]: > 12.5 µg/mL

CC(=O)OC[C@H]1O[C@@H](S(=O)(=O)CC(N)=O)[C@@H](OC(C)=O)[C@@H](OC(C)=O)[C@@H]1OC(C)=O
MIC [1]: > 12.5 µg/mL

CC(=O)O[C@@H]1[C@H](OC(C)=O)[C@H](OC(C)=O)CO[C@H]1SCC(N)=O
MIC [1]: 12.5 µg/mL (≈ 35.8 µM)

CCCCCCCCCCCCNC(=O)CS[C@@H]1O[C@H](COC(C)=O)[C@@H](O[C@@H]2O[C@H](COC(C)=O)[C@H](OC(C)=O)[C@H](OC(C)=O)[C@H]2OC(C)=O)[C@H](OC(C)=O)[C@H]1OC(C)=O
MIC [1]: > 12.5 µg/mL

CC(=O)O[C@H]1[C@H](OC(C)=O)[C@H](OC(C)=O)CO[C@H]1S(=O)(=O)CC(N)=O
MIC [1]: 12.5 µg/mL (≈ 32.8 µM)

CCCCCCCCNC(=O)CS(=O)(=O)[C@@H]1OC[C@@H](OC(C)=O)[C@@H](OC(C)=O)[C@@H]1OC(C)=O
MIC [1]: > 12.5 µg/mL

CC(=O)O[C@H]1[C@H](OC(C)=O)[C@H](SCC(N)=O)OC[C@H]1OC(C)=O
MIC [1]: > 12.5 µg/mL

CC(=O)O[C@@H]1[C@H](OC(C)=O)[C@H](OC(C)=O)CO[C@H]1S(=O)(=O)CC(N)=O
MIC [1]: 6.25 µg/mL (≈ 16.4 µM)
Activity [2]: Non-toxic
Activity [3]: Non-toxic

CCCCCCCCCCCCNC(=O)CS(=O)(=O)[C@@H]1O[C@H](COC(C)=O)[C@@H](OC(C)=O)[C@H](OC(C)=O)[C@H]1OC(C)=O
MIC [1]: > 12.5 µg/mL

CC(=O)OC[C@H]1O[C@@H](SCC(N)=O)[C@H](OC(C)=O)[C@@H](OC(C)=O)[C@H]1OC(C)=O
MIC [1]: 1.56 µg/mL (≈ 3.7 µM)
Activity [2]: Non-toxic
Activity [3]: Non-toxic

CCCCCCCCCCCCNC(=O)CS(=O)(=O)[C@@H]1O[C@H](COC(C)=O)[C@@H](O[C@@H]2O[C@H](COC(C)=O)[C@H](OC(C)=O)[C@H](OC(C)=O)[C@H]2OC(C)=O)[C@H](OC(C)=O)[C@H]1OC(C)=O
MIC [1]: > 12.5 µg/mL

CCCCCCCCNC(=O)CS[C@@H]1OC[C@@H](OC(C)=O)[C@@H](OC(C)=O)[C@@H]1OC(C)=O
MIC [1]: > 12.5 µg/mL

CC(=O)OC[C@H]1O[C@@H](O[C@H]2[C@H](OC(C)=O)[C@@H](OC(C)=O)[C@H](SCC(N)=O)O[C@@H]2COC(C)=O)[C@H](OC(C)=O)[C@@H](OC(C)=O)[C@H]1OC(C)=O
MIC [1]: > 12.5 µg/mL

CC(=O)OC[C@H]1O[C@@H](SCC(N)=O)[C@@H](OC(C)=O)[C@@H](OC(C)=O)[C@@H]1OC(C)=O
MIC [1]: 3.12 µg/mL (≈ 7.42 µM)
Activity [2]: Non-toxic
Activity [3]: Non-toxic

CC(=O)OC[C@H]1O[C@@H](O[C@H]2[C@H](OC(C)=O)[C@@H](OC(C)=O)[C@H](S(=O)(=O)CC(N)=O)O[C@@H]2COC(C)=O)[C@H](OC(C)=O)[C@@H](OC(C)=O)[C@H]1OC(C)=O
MIC [1]: 3.12 µg/mL (≈ 4.21 µM)
Activity [2]: Non-toxic
Activity [3]: Non-toxic

CC(=O)OC[C@H]1O[C@@H](S(=O)(=O)CC(N)=O)[C@H](OC(C)=O)[C@@H](OC(C)=O)[C@@H]1O[C@H]1O[C@H](COC(C)=O)[C@@H](OC(C)=O)[C@H](OC(C)=O)[C@H]1OC(C)=O
MIC [1]: 25 µg/mL (≈ 33.7 µM)

CC(=O)OC[C@H]1O[C@@H](S(=O)(=O)CC(N)=O)[C@H](OC(C)=O)[C@@H](OC(C)=O)[C@@H]1O[C@@H]1O[C@H](COC(C)=O)[C@@H](OC(C)=O)[C@H](OC(C)=O)[C@H]1OC(C)=O
MIC [1]: 25 µg/mL (≈ 33.7 µM)

CC(=O)OC[C@H]1O[C@@H](S(=O)(=O)CC(N)=O)[C@H](OC(C)=O)[C@@H](OC(C)=O)[C@@H]1OC(C)=O
MIC [1]: 3.12 µg/mL (≈ 6.89 µM)
Activity [2]: Non-toxic
Activity [3]: Non-toxic

CC(=O)OC[C@H]1O[C@@H](SCC(N)=O)[C@H](OC(C)=O)[C@@H](OC(C)=O)[C@@H]1O[C@H]1O[C@H](COC(C)=O)[C@@H](OC(C)=O)[C@H](OC(C)=O)[C@H]1OC(C)=O
MIC [1]: > 12.5 µg/mL

CC(=O)OC[C@H]1O[C@@H](SCC(=O)NCc2ccccc2)[C@H](OC(C)=O)[C@@H](OC(C)=O)[C@@H]1OC(C)=O
MIC [1]: 6.25 µg/mL (≈ 12.2 µM)

CC(=O)O[C@@H]1[C@@H](OC(C)=O)[C@H](SCC(N)=O)OC[C@H]1OC(C)=O
MIC [1]: 12.5 µg/mL (≈ 35.8 µM)

CC(=O)O[C@@H]1[C@@H](OC(C)=O)[C@H](OC(C)=O)CO[C@H]1S(=O)(=O)CC(N)=O
MIC [1]: 12.5 µg/mL (≈ 32.8 µM)

CCCCCCCCCCCCNC(=O)CS[C@@H]1O[C@H](COC(C)=O)[C@@H](OC(C)=O)[C@H](OC(C)=O)[C@H]1OC(C)=O
MIC [1]: > 12.5 µg/mL

CCCCCCCCCCCCNC(=O)CS(=O)(=O)[C@@H]1OC[C@@H](OC(C)=O)[C@@H](OC(C)=O)[C@@H]1OC(C)=O
MIC [1]: > 12.5 µg/mL

CCCCCCCCNC(=O)CS[C@@H]1O[C@H](COC(C)=O)[C@@H](O[C@@H]2O[C@H](COC(C)=O)[C@H](OC(C)=O)[C@H](OC(C)=O)[C@H]2OC(C)=O)[C@H](OC(C)=O)[C@H]1OC(C)=O
MIC [1]: > 12.5 µg/mL

CC(=O)OC[C@H]1O[C@@H](S(=O)(=O)CC(=O)NCc2ccccc2)[C@H](OC(C)=O)[C@@H](OC(C)=O)[C@@H]1OC(C)=O
MIC [1]: 6.25 µg/mL (≈ 11.5 µM)
Activity [2]: Non-toxic
Activity [3]: Non-toxic

CC(=O)OC[C@H]1O[C@@H](SCC(N)=O)[C@H](OC(C)=O)[C@@H](OC(C)=O)[C@@H]1O[C@@H]1O[C@H](COC(C)=O)[C@@H](OC(C)=O)[C@H](OC(C)=O)[C@H]1OC(C)=O
MIC [1]: > 12.5 µg/mL

CCCCCCCCNC(=O)CS(=O)(=O)[C@@H]1O[C@H](COC(C)=O)[C@@H](O[C@@H]2O[C@H](COC(C)=O)[C@H](OC(C)=O)[C@H](OC(C)=O)[C@H]2OC(C)=O)[C@H](OC(C)=O)[C@H]1OC(C)=O
MIC [1]: > 12.5 µg/mL

CC(=O)OC[C@H]1O[C@@H](SCC(N)=O)[C@H](OC(C)=O)[C@@H](OC(C)=O)[C@@H]1OC(C)=O
MIC [1]: 3.12 µg/mL (≈ 7.42 µM)
Activity [2]: Non-toxic
Activity [3]: Non-toxic

CCCCCCCCCCCCNC(=O)CS[C@@H]1OC[C@@H](OC(C)=O)[C@@H](OC(C)=O)[C@@H]1OC(C)=O
MIC [1]: 3.12 µg/mL (≈ 6.04 µM)
Activity [2]: Non-toxic
Activity [3]: Non-toxic
